In ChEMBL document CHEMBL4619791, “3-Difluoroalkyl Quaternary Oxindoles Inhibit Macrophage Pyroptosis by Blocking Inflammasome Recruitment of Caspase-1” (ACS Med Chem Lett, 2020):
The source made the active and inactive calls. No cut-off for these calls is given here.

Key:
J774.A1 [1] = test: Inhibition of pyroptosis in LPS-primed immortalized mouse […] cells followed by subsequent nigericin stimulation by imaging analysis; format: functional, cell-based
J774.A1 [2] = test: Inhibition of pyroptosis in LPS-primed immortalized mouse […] cells assessed as reduction in nigericin-induced IL-beta secretion by imaging analysis; format: functional
[3] = Toxicity in zebrafish embryo; parameters: species or system Danio rerio; settings: in vivo
In short: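 Zebrafish embryos exposed to compound. EC100 is the concentration at which all treated embryos show early lethality, embryonic defects or developmental delay.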

Caspase-1 (Homo sapiens) = biological target: T1, Caspase-1 (Homo sapiens) (UniProt P29466); test: Inhibition of pronase-mediated caspase-1 degradation in HEK293 cell lysate at 5 uM measured after 30 mins by DARTS based Western blot analysis; format: cell-free
T1 sequence (whole entry): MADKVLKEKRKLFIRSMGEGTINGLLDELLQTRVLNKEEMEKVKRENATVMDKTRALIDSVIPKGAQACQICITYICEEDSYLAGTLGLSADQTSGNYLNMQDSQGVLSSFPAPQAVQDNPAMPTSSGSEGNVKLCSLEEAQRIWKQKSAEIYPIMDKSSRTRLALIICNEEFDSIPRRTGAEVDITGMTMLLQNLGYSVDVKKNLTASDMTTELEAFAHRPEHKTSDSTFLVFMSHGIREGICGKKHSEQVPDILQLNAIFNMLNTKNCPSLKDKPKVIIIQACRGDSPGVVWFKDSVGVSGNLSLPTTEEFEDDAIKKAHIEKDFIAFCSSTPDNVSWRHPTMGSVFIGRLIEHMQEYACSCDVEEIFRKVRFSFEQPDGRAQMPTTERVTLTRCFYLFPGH
In short: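 DARTS assay: cell lysates pretreated with compound, then digested with different Pronase concentrations. Caspase-1 stability read by immunoblot against a histone H3 control.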

`CCOC(CN1C(=O)C(NC(=O)OC(C)(C)C)(C(F)(F)C(=O)c2ccc(OC)cc2)c2ccccc21)OCC` (stereo not drawn) showed an EC50 (J774.A1 [1]) of 17.5 µM, an Activity (J774.A1 [2]) of 202.6 pg/mL and an EC100 [3] greater than 50 µM.

With `CN1C(=O)C(NC(=O)OC(C)(C)C)(C(F)(F)C(=O)c2ccccc2)c2ccccc21` (stereo not drawn) the Activity (J774.A1 [2]) was 232.64 pg/mL, the EC100 [3] was greater than 50 µM and the inhibition (Caspase-1 (Homo sapiens)) was “inactive”.

Work on `CC(C)(C)OC(=O)NC1(C(F)(F)C(=O)c2ccccc2)C(=O)Nc2ccccc21` (stereo not drawn) yielded an Activity (J774.A1 [2]) of 240.83 pg/mL and an EC100 [3] greater than 50 µM.

For `CCOC(CN1C(=O)C(NC(=O)OC(C)(C)C)(C(F)(F)C(=O)c2ccccc2)c2ccccc21)OCC` (stereo not drawn), the EC50 (J774.A1 [1]) was 9.5 µM, the Activity (J774.A1 [2]) was 222.04 pg/mL and the EC100 [3] was 50 µM.

Compound `N#CC(C#N)C1(C(F)(F)C(=O)c2ccc(Cl)cc2)C(=O)Nc2ccccc21` (stereo not drawn) has an Activity (J774.A1 [2]) of 252.29 pg/mL and an EC100 [3] of 20 µM.
